Compound activity: PubChem, The Scripps Research Institute Molecular Screening Center
OX1R antag-1: antagonists of human orexin 1 receptor (OX1R); inhibition, % at 6.6 µM; OX1R-expressing cells, FRET antagonist read-out; actives 1.8% (n = 330,000); Orexin/Hypocretin receptor type 1 (Homo sapiens), O43613; in the data active = inhibition mostly above about 38%, no sharp cut-off; inactive = mostly below about 40%;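 note: 0% = agonist challenge alone and 100% = reference antagonist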
CHO parental Ca: ATP-evoked calcium signal inhibitors, parental CHO, primary screen, counter-screen for OX1R antagonist project, cell-based, fluorescence, Fluo-8 calcium dye | actives 0.63% (n = 330,000) | inhibition, % at 5.6 µM | parental CHO-K1, ATP-induced calcium, Fluo-8 fluorescence;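 active = inhibition above that plate's mean sample inhibition plus 3 SD, cut at about 26% in these data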;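 note: 0% = ATP-challenged DMSO wells and 100% = DMSO wells without ATP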
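test system = CHO parental line | reagent = ATP stimulus | measured by = intracellular calcium via Fluo-8 no-wash fluorescent dye | control set = ATP and no-ATP DMSO wells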
TAAR1 antagonist: human TAAR1 antagonists, primary screen, Fluo-8 calcium fluorescence, CHO RD-HGA16 cells | Trace amine-associated receptor 1 (Homo sapiens), Q96RJ0 | antagonist | inhibition, % at 3 µM | actives 1.5% (n = 360,000) | AID 624466, 2012;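 active = inhibition above a per-plate cutoff, the mean inhibition of test compounds on that plate plus 3 SD, cut at about 49% in these data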;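 note: 0% = DMSO plus EC80 beta-PEA response and 100% = DMSO alone without agonist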
Target sequence (Q96RJ0 whole entry, looked up): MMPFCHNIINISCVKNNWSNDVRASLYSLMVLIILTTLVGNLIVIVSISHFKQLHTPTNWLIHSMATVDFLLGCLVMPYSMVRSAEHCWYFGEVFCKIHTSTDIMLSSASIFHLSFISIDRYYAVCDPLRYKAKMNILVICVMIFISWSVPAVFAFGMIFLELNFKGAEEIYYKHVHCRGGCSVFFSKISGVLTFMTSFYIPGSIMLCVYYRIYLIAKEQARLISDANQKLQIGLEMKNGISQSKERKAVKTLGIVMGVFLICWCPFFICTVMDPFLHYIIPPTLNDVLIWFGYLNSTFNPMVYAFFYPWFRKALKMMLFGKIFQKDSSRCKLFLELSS
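Assay system: RD-HGA16 CHO cells with stable hTAAR1 and Gα16 / Reagent: EC80 β-phenethylamine stimulus / Doses: 3 µM, single point / Timing: dye loading 75 min at 37 °C, then 30 min room temperature / Measured by: Fluo-8 intracellular calcium dye fluorescence, real-time kinetic reads / Controls: vehicle wells and EC80 agonist wells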
GPR7 antagonist: GPR7 receptor antagonists, primary screen, cell-based, fluorescence, single concentration | GPR7-expressing cells, fluorescence antagonist assay | Neuropeptides B/W receptor type 1 (Homo sapiens), P48145 | actives 1.1% (n = 290,000) | inhibition, % at 4.4 µM; in the data active = inhibition above about 16%, passing the limit was not always enough;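 note: cells stimulated with the agonist NPW; 0% = agonist with vehicle and 100% = vehicle without agonist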
Target sequence (P48145 whole entry, looked up): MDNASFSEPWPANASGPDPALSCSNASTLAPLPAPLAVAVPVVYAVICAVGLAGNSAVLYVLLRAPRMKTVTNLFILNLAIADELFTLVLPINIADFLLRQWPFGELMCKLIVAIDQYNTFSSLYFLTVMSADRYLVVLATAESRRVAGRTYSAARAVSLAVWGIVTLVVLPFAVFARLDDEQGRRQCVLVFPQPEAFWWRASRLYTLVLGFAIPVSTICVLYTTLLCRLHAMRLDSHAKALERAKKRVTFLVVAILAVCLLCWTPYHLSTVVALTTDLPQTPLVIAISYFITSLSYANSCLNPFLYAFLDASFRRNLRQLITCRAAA
TAAR1 ag: human TAAR1 agonists, primary screen, Fluo-8 calcium fluorescence, CHO RD-HGA16 cells | actives 0.99% (n = 360,000) | AID 624467, 2012 | vehicle wells 0%, saturating PEA agonist 100% | Trace amine-associated receptor 1 (Homo sapiens), Q96RJ0 | activation, % at 3 µM;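 active = activation above the mean activation of all test compounds in the run plus 3 SD, cut at about 38% in these data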
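Repeats: no replicates (n 1) | Material: CHO-derived RD-HGA16 cells with stable Gα16 and human TAAR1 | Technique: Kinetic Fluo-8 calcium fluorescence | Schedule: 17-24 h seeding, 75 min 37 °C dye, 30 min RT | Evaluation: % activation from peak over basal fluorescence ratio, DMSO-to-PEA scaled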
OX1R antag-2: OX1R (HCRTR1) antagonists, primary screen, fluorescence, CHO/OX1R cells, Fluo-8 calcium, orexin A; actives 0.43% (n = 330,000); Orexin/Hypocretin receptor type 1 (Homo sapiens), O43613; Fluo-8 calcium fluorescence; inhibition, % at 5 µM;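 active = inhibition above its plate's threshold, mean inhibition of all tested compounds on the plate plus 3 SD, cut at about 37% in these data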;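 note: 0% = orexin A challenge wells and 100% = SB-334867-A antagonist wells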
GPR7 antag cf: GPR7 receptor antagonists, confirmation, cell-based, fluorescence, single concentration; shares compounds with GPR7 antagonist; GPR7-expressing cells, calcium fluorescence antagonist mode; inhibition, % at 4.4 µM; actives 52% (n = 2,400); in the data active = inhibition above about 24%;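 note: stimulated with the GPR7 agonist NPW; 0% = agonist plus vehicle and 100% = vehicle alone without agonist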
MCHR1 antag: MCHR1 antagonists in cells, counter-screen for GPR7 antagonist project, cell-based, fluorescence, human; shares compounds with GPR7 antagonist; MCHR1-expressing cells, fluorescence antagonist assay; inhibition, % at 4.4 µM; actives 62% (n = 2,400); in the data active = inhibition above about 22%;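 note: 0% = vehicle with agonist and 100% = vehicle without agonist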
Starred values were filed as active, the others as inactive; / = not tested or not shown. The list is not random: actives were taken first. Their share in the collection is about 4.6%.

SMILES	OX1R antag-1	CHO parental Ca	TAAR1 antagonist	GPR7 antagonist	TAAR1 ag	OX1R antag-2	GPR7 antag cf	MCHR1 antag
CC(C)NC(=O)C1(C)CCN1C(=O)C1(c2ccccc2)CC1 (configuration not stated)	/	/	-7	/	1	/	/	/
Cc1ccc([N+](=O)[O-])cc1NC(=O)Cc1ccc(F)cc1	11	-3	10	-4	0	-10	/	/
Cc1cc(C)nc(/N=C(\N)Nc2ccc(OCc3ccccc3)cc2)n1	19	89*	106*	101*	127*	105*	99*	107*
COc1ccc(NC(=O)CCSc2cc(C)c3ccccc3n2)cc1	21	-27	-15	9	-5	-14	/	/
COc1ccc(-c2onc(C)c2-c2cnn(-c3ccccc3)c2)c(O)c1C	20	-13	-4	32*	-1	-30	25*	34*
N#Cc1cnn(-c2cc(Cl)ccc2Cl)c1N	/	/	-4	/	0	/	/	/
CC(C)(C)c1cc(C(=O)Nc2ccc(F)cc2)n(Cc2ccc(F)cc2)n1	55	1	65*	23*	2	-2	3	56*
COc1ccc(-c2cn(Cc3ccc4c(c3)C(=O)c3ccccc3C4=O)nn2)cc1	9	-8	7	2	8	-4	/	/
COc1ccc(N(C)S(=O)(=O)c2cccc(C(=O)NC3CCCC3)c2)cc1	10	-2	-31	39*	3	-11	43*	24*
Cc1ccc(C(=O)NC2CCCc3ccccc32)cc1[N+](=O)[O-] (configuration not stated)	12	-23	-18	34*	-1	-26	25*	55*
O=C(CCCc1cccs1)N1CCN(S(=O)(=O)c2ccccc2Br)CC1	13	-6	6	29*	8	-27	11	25*
Cc1nc(Cn2c3ccc(NC(=S)NC4CCCCC4)cc3c(=O)n2C)cs1	/	/	-4	/	3	/	/	/
COc1ccc(C(=O)C(=O)N2CCN(C(=O)OCc3ccccc3)CC2)cc1	/	/	-4	/	4	/	/	/
CCC(c1nnnn1CCc1ccccc1)N1CCN(C(=O)c2ccco2)CC1 (configuration not stated)	21	-16	26	21*	0	-23	8	1
CCOC(=O)C1CCN(CCC(=O)Nc2ccccc2)CC1	13	-10	-19	51*	4	-4	3	-4
COC(=O)c1sccc1NC(=O)c1cc(-c2cc(C)ccc2C)nc2ccccc12	9	-26	16	4	6	-14	/	/
COc1ccccc1CNC(=O)c1csc(Cc2ccc(Cl)cc2)n1	32	-30	50*	29*	8	-23	22	45*
O=C1c2ccc3c4c(ccc(c24)C(=O)N1CCCCO)C(=O)N(CCCCO)C3=O	/	/	9	-12	4	/	/	/
Clc1ccc(CSCCc2ccncc2)cc1	30	-12	6	23*	14	-7	9	26*
O=c1[nH]c(=O)n(Cc2ccc(Oc3ccccc3)cc2)cc1Br	15	-3	16	19	9	-6	/	/
O=C(/C=C/Nc1ccccc1Br)c1ccccn1	36	-12	16	30*	12	-1	5	21
COc1cc(C(C(=O)NC2CCCC2)N(Cc2ccco2)C(=O)c2snc(C(N)=O)c2N)cc(OC)c1OC (configuration not stated)	23	-20	16	-14	10	-28	/	/
C=CCCN1[C@@H](Cc2ccccc2)COc2ccccc2S1(=O)=O	/	/	19	/	0	/	/	/
O=C(NC(C(=O)N1CCCC1C(=O)NC1CCCC1)c1ccccc1)c1cccs1 (configuration not stated)	/	/	1	/	2	/	/	/
C/C(=N\Nc1nc2ccccc2s1)c1ccc(Br)s1	36	-10	5	0	4	-7	/	/
SMILES	OX1R antag-1	CHO parental Ca	TAAR1 antagonist	GPR7 antagonist	TAAR1 ag	OX1R antag-2	GPR7 antag cf	MCHR1 antag
O=C(COC(=O)c1ccccc1F)c1ccc(-n2nncc2-c2ccco2)cc1	15	6	34	22*	2	-16	7	26*
Cn1cccc1C(=O)NC(=O)COC(=O)CNC(=O)CNC(=O)c1ccc(Cl)cc1Cl	16	-22	5	27*	3	-10	8	1
COC(=O)C1=C(C)N(Cc2ccccc2C(F)(F)F)C(=NCc2ccc(C(F)(F)F)cc2)NC1CCc1ccccc1 (configuration not stated)	/	/	-9	/	1	/	/	/
CCCC(=O)N(CCN(Cc1ccccc1)C(=O)CCC)Cc1ccccc1	36	-20	12	31*	5	-19	43*	31*
O=C(NCCc1c[nH]c2ccccc12)c1ccc([N+](=O)[O-])cc1	18	2	12	31*	2	17	30*	26*
CCOC(=O)C1=C(C(=O)OCC)C2N(Cc3ccc(C(F)(F)F)cc3)c3ccccc3[C@@]23C[C@@H](C(=O)OC)N(S(=O)(=O)c2ccccc2C)C3=N1 (some centres not stated)	/	/	-34	/	1	/	/	/
CCN(CC)C(=O)c1oc2ccc(S(=O)(=O)N3CCCCCC3)cc2c1C	19	-19	-12	1	6	-3	/	/
Cc1cn([C@H]2C[C@H](O)[C@@H](CNCC3=Cc4cc(O)ccc4OC3)O2)c(=O)[nH]c1=O	/	/	-9	/	1	/	/	/
CC(=O)C1=C(C)N(Cc2ccc(F)cc2)C(=S)NC1c1cccc(Br)c1 (configuration not stated)	/	/	44	/	0	/	/	/
CCn1c(SCC(=O)Nc2cccc(NC(C)=O)c2)nnc1-c1ccco1	9	-10	-25	-6	1	-23	/	/
OCC[C@@H]1C[C@H](O)[C@@H](O)[C@@]2(OCc3ccc(CO)cc32)O1	/	/	-8	/	0	/	/	/
O=c1c2ccccc2sn1-c1ccc(S(=O)(=O)N2CCCC2)cc1	9	2	8	2	16	-3	/	/
